Results pooled from the literature.
Protocols differ between the studies behind these lines.
Target: Ephrin type-A receptor 6 (EPHA6, Homo sapiens, UniProt Q9UF33)
Sequence (Q9UF33 23-1036, as in one of the studies): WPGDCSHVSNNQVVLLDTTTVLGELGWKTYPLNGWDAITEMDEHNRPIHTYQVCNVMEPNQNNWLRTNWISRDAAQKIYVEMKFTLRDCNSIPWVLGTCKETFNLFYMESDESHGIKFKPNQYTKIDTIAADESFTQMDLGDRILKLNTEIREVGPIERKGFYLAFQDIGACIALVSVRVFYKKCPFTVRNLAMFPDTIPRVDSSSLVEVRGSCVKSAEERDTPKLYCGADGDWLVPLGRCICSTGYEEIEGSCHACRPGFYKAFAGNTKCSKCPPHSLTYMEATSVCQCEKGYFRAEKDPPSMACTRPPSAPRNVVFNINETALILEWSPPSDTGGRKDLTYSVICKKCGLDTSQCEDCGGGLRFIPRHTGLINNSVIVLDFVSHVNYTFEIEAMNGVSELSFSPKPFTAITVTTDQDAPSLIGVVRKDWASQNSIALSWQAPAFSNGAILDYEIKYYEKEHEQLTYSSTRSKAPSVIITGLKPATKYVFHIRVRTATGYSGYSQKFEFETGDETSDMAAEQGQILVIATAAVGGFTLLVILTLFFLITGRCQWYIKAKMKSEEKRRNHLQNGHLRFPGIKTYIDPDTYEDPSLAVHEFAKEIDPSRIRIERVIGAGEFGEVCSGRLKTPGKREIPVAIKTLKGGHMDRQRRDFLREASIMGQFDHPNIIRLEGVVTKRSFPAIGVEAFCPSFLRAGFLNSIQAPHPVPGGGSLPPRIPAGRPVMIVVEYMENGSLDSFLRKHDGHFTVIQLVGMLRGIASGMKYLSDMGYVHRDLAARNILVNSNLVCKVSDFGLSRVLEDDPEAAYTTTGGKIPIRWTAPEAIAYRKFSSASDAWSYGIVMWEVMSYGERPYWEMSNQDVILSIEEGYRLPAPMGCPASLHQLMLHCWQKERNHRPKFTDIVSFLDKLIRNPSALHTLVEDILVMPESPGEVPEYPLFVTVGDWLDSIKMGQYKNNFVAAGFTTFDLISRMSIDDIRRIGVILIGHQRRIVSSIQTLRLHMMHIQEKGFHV

SMILES	read-out	technique	tested at	remaining binding [%]
Cc1nc(Cc2cccc(C(F)(F)F)c2)sc1-c1ccc(C(N)=O)nc1	cell-free assay	competition with immobilised ligand	1 µM	96
O=C(c1ccc(Nc2ncc(Cl)c(-c3ccc(Cl)s3)n2)cc1)N1CCC(N2CCCC2)CC1	binding	competition with immobilised ligand	1 µM	51
CN(C)c1nccc(-c2cnc3ncccn23)n1	binding		1 µM	98
O=C(NCCCN1CCOCC1)c1ccc(Nc2nccc(-c3cc4ccccc4s3)n2)cc1	binding	competition with immobilised ligand	1 µM	97
CNCc1ccccc1-c1csc([C@H](C)Nc2nc(C)nc3cc(OC)c(OC)cc23)c1	cell-free assay	competition with immobilised ligand	1 µM	100
CCN1CCN(Cc2ccc(C(=O)Nc3ccc(C)c(Oc4ccc5c(c4)CC(=O)N5)c3)cc2C(F)(F)F)CC1	binding	competition with immobilised ligand	1 µM	100
COc1cnc(Nc2cccc(S(N)(=O)=O)c2)nc1N1CCN(c2ccccc2)C(=O)C1	binding	competition with immobilised ligand	1 µM	100
C[C@H]1CCN(c2nccc(-c3cnn4ncccc34)n2)C1	binding		1 µM	100
FC(F)(F)Oc1cccc(-c2cnc3ccc(-c4ccncc4)nn23)c1	cell-free assay	competition with immobilised ligand	5 µM	93
O=C(Nc1c[nH]nc1C(=O)NC1CCNCC1)c1cc(F)cc(F)c1	binding	competition with immobilised ligand	1 µM	100
CC(=O)N1CCC(c2ccc(C(=O)NC3=NCCN3)cc2C(F)(F)F)CC1	cell-free assay	competition with immobilised ligand	1 µM	98
Nc1ncc2c(n1)-c1c([nH]c3ccc(C#CC4CC4)cc13)CCCC2	binding	competition with immobilised ligand	1 µM	100
N[C@H]1CCN(c2nccc(-c3cnn4ncccc34)n2)C1	binding		1 µM	100
O=C(Nc1cccnn1)N1CCC(=Cc2cccc(Oc3ccc(C(F)(F)F)cn3)c2)CC1	cell-free assay	competition with immobilised ligand	1 µM	78
C[C@@H](c1ccc(-n2cnc3c(N)ncnc32)cc1)N1CCc2nn(C)c(Cc3ccccc3)c2C1=O	binding	competition with immobilised ligand	0.1 µM	100
CN(c1nccc(-c2cnn3ncccc23)n1)C1CC1	binding		1 µM	99
COc1cc(-c2cn(C3CCc4c(F)cccc4N(CC(F)(F)F)C3=O)nn2)ccc1-n1cnc(C)c1 (stereo not drawn)	cell-free assay	competition with immobilised ligand	1 µM	100
CN(C)c1ncc(F)c(-c2cnn3ncccc23)n1	binding		1 µM	82
O=C(NCCCN1CCOCC1)c1ccc(Nc2ncc(Cl)c(-c3ccc(Cl)s3)n2)cc1	binding	competition with immobilised ligand	1 µM	63
CN(CCCC(F)(F)F)c1nccc(-c2cnn3ncccc23)n1	binding		1 µM	89
CCS(=O)(=O)c1cc2cc(C[C@@](O)(CC(C)(C)c3ccc(F)cc3C(N)=O)C(F)(F)F)[nH]c2cn1	cell-free assay	competition with immobilised ligand	1 µM	100
